Here are results for 15 compounds from ChEMBL document CHEMBL3425419, “Developing new chemical tools for DNA methyltransferase 1 (DNMT 1): a small-molecule activity-based probe and novel tetrazole-containing inhibitors” (Bioorg Med Chem, 2015).

Molecules are shown by their SMILES. Activity calls are given as the source filed them.

Data set [1] deals with MCF7. The data set is described as follows: Cytotoxicity against human MCF7 cells after 72 hrs by XTT assay. The following applies: for GI50: MCF7, 72 h. Format: functional. In a few lines:
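MCF-7 breast cancer cells exposed to a range of compound concentrations, and growth read by XTT anti-proliferation assay. GI50 is defined as the concentration giving 50% growth inhibition, taken from dose–response plots.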
(Tetrazolium dyes change colour on reduction, which living cells bring about.)

For data set [2], the target named is DNA (cytosine-5)-methyltransferase 1 (Homo sapiens) (UniProt P26358). In words: Inhibition of recombinant DNMT1 (unknown origin) after 90 mins by fluorescence assay.
Sequence of DNA (cytosine-5)-methyltransferase 1 (Homo sapiens) (P26358 whole entry): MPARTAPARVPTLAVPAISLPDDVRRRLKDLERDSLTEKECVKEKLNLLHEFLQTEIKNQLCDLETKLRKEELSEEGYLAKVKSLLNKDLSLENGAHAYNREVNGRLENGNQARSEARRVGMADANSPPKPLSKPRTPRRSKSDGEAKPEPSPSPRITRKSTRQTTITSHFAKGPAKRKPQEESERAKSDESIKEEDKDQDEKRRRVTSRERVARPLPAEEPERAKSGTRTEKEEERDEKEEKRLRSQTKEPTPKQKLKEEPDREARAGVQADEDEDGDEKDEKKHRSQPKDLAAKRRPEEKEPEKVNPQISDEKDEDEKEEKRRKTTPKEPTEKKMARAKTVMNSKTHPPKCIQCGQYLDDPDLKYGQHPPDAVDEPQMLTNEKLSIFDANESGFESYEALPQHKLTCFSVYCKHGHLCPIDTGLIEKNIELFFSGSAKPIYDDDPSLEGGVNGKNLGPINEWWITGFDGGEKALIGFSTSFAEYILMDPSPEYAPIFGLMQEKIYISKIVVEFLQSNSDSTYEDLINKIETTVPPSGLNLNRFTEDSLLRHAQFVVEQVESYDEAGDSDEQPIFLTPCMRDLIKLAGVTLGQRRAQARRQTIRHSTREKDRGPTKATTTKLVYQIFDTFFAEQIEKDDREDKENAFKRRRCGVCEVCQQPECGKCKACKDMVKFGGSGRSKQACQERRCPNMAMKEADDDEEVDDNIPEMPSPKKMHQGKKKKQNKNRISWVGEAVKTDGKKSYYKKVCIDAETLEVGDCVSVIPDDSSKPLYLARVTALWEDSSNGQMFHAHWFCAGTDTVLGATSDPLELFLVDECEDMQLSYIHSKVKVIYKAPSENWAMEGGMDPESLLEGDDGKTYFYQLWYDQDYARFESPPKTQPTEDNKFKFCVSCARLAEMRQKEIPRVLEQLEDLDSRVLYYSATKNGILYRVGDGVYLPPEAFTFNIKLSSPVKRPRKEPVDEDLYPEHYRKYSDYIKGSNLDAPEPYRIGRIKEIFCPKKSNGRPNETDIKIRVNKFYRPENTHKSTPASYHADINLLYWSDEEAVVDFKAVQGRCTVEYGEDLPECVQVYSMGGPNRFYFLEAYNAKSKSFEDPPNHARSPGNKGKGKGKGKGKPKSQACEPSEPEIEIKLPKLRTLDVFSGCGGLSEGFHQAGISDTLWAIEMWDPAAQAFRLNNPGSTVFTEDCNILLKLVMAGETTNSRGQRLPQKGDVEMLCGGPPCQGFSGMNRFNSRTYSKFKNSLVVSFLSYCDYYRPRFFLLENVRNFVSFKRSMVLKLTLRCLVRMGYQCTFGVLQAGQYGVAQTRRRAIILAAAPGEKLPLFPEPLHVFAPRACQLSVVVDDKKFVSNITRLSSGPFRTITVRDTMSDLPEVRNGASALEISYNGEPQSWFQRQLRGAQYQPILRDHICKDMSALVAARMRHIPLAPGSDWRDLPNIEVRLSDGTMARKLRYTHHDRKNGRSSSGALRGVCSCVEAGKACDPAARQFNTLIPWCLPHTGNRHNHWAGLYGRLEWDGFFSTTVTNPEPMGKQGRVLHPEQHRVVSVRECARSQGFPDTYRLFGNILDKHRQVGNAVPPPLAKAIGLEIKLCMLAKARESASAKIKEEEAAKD
Data set [3] relates to MCF7. The data set is described as follows: Induction of apoptosis in human MCF7 cells assessed as apoptotic cells at 10 uM after 6 hrs by FITC-Annexin V/propidium iodide staining-based FACS analysis relative to control. Type of data set: functional. The method in brief: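 Live MCF-7 cells treated with inhibitors at 10 µM, then stained with FITC Annexin V (apoptosis) and propidium iodide (cell death). Signals were quantified by flow cytometry against DMSO-treated cells.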
On the technique in general: Flow cytometry measures light scatter and fluorescence of single cells or particles in a stream.

Data set [4] deals with DNA (cytosine-5)-methyltransferase 1 (Homo sapiens) (UniProt P26358). The data set is described as follows: Competitive inhibition of DNMT1 in (S)-Methyl 2-(2,5-dioxo-2,5-dihydro-1H-pyrrol-1-yl)-3-(5-(prop-2-yn-1-yloxy)-1H-indol-3-yl)propanoate labeled human MCF7 cells at 50 to 500 uM preincubated for 1 hr followed by cell labeling for 1 hr and clicked with TER-biotin-N3 for 2 hrs and pull down by Western blot analysis. Type of data set: cell-based. The method in brief: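 Mammalian cells pretreated with competitor at 50, 100 or 500 µM. Their lysates were then labelled with 10 µM alkyne probe for 1 h at room temperature and clicked for 2 h with TER-Biotin-N3. DNMT1 (~183 kDa) was detected by pull-down and western blot, with DMSO as the negative control.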

Data set [5] has the same target. In words: Competitive inhibition of DNMT1 in (S)-Methyl 2-(2,5-dioxo-2,5-dihydro-1H-pyrrol-1-yl)-3-(5-(prop-2-yn-1-yloxy)-1H-indol-3-yl)propanoate labeled human MCF7 cells at 100 uM preincubated for 1 hr followed by cell labeling for 30 mins and clicked with TER-PEG-N3 measured after 2 hrs by Hoechst 33342 staining-based immunofluorescence assay. The method in brief:
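Live MCF-7 cells pretreated with competitor at 100 µM for 1 h, then given 5 µM alkyne probe for 30 min in the incubator. Cells were fixed (3.7% formaldehyde), permeabilised (0.1% Triton X-100), clicked with TER-PEG-N3, immunostained with anti-DNMT1 and Hoechst-stained. Imaging was by fluorescence microscopy in four channels (bright-field, probe, IF, nuclear).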

The test system of data set [6] is MCF7. The data set is described as follows: Induction of apoptosis in human MCF7 cells assessed as dead cells at 10 uM after 6 hrs by FITC-Annexin V/propidium iodide staining-based FACS analysis relative to control. Format: functional. The method in brief:
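Live MCF-7 cells treated with compound at 10 µM, then stained with FITC-Annexin V (apoptotic cells) and propidium iodide (dead cells). Signals quantified by flow cytometry and read from histograms.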

Data set [7] in a line: Drug uptake in nucleus of human MCF7 cells at 5 uM preincubated for 30 hrs post RG108, 1149 and (S)-Methyl 2-(2,5-dioxo-2,5-dihydro-1H-pyrrol-1-yl)-3-(4-(5-phenyl-2H-tetrazol-2-yl)phenyl)propanoate treatment followed by clicked with TER-PEG-N3 measured after 2 hrs by Hoechst 33342 staining-based immunofluorescence assay. Format: ADME, cell-based. The following applies: mcf7, 2 h, in the assay text read “30 min” for “30 hrs”. The method in brief: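 MCF-7 cells incubated with 5 µM alkyne probe for 30 min in the incubator, fixed with 3.7% formaldehyde, permeabilised with 0.1% Triton X-100 and clicked with TER-PEG-N3. Anti-DNMT1 immunofluorescence and Hoechst nuclear staining followed. Localisation was read by fluorescence microscopy, with DMSO-only cells as control.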

Data set [8] has as its target DNA (cytosine-5)-methyltransferase 1 (Homo sapiens) (UniProt P26358). The data set is described as follows: Binding affinity to DNMT1 in human MCF7 cells at 10 uM preincubated for 1 hr post RG108, 1149 and (S)-Methyl 2-(2,5-dioxo-2,5-dihydro-1H-pyrrol-1-yl)-3-(4-(5-phenyl-2H-tetrazol-2-yl)phenyl)propanoate treatment followed by clicked with TER-Biotin-N3 for 2 hrs and pull down by Western blot analysis. Type of data set: cell-based. In a few lines: (§1)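 Freshly prepared MCF-7 lysate (100 µg) labelled with 10 µM alkyne probe for 1 h at room temperature, then CuAAC click for 2 h. TER-PEG-N3 was used for in-gel fluorescence scanning, and TER-Biotin-N3 for pull-down followed by western blot against DNMT1. DMSO-treated cells served as the negative control.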
(In general: In western blotting, separated proteins are transferred to a membrane and probed.)

For data set [9] the target is unchanged. In words: Binding affinity to DNMT1 in human MCF7 cells at 10 uM preincubated for 1 hr post RG108, 1149 and (S)-Methyl 2-(2,5-dioxo-2,5-dihydro-1H-pyrrol-1-yl)-3-(4-(5-phenyl-2H-tetrazol-2-yl)phenyl)propanoate treatment followed by CuAAC click chemistry application measured after 2 hrs by gel fluorescence scanning assay. Type of data set: cell-based. The method in brief: as §1

The GI50 is the concentration giving 50% growth inhibition. A lower GI50 goes with greater sensitivity of the cells. Regarding `COC(=O)[C@H](Cc1ccc(-n2nnc(-c3ccc(F)cc3)n2)cc1)N1C(=O)C=CC1=O`, in data set [1], the “growth inhibition (GI)” value was “Dose-dependent effect” and growth was halved (GI50) at 1160 nM. For the same compound, the inhibition result in data set [2] was “Active”.

In the case of `O=C(O)[C@H](Cc1c[nH]c2ccccc12)N1C(=O)c2ccccc2C1=O`, the outcome in [3] and in [6] was Active. Besides, the inhibition result in [4], in data set [2] and in data set [5] was “Active” in each case. The same compound displayed a GI50 in data set [1] of 128000 nM.

Consider `COC(=O)[C@H](Cc1ccc(-n2nnc(-c3cccc4ccccc34)n2)cc1)N1C(=O)C=CC1=O`, for which, in data set [1], the “growth inhibition (GI)” value was “Dose-dependent effect” and the GI50 worked out at 480 nM. Moreover, in data set [2], the inhibition result was “Active”.

Take `C#CCOc1ccc2[nH]cc(C[C@@H](C(=O)OC)N3C(=O)C=CC3=O)c2c1`: the Drug uptake result in data set [7] is reported as “Active”. The outcome in data set [8] was Active. The Activity in data set [3] is given as 61%. Moreover, in data set [9], the outcome was inactive. Moreover, in [1], the “growth inhibition (GI)” value is “Dose-dependent effect” and the GI50 came out at 290 nM.

For the compound `COC(=O)[C@H](Cc1ccc(-n2nnc(-c3ccc(N(C)C)cc3)n2)cc1)N1C(=O)C=CC1=O`, in data set [1], the “growth inhibition (GI)” value was “Dose-dependent effect” and the GI50 came to 1080 nM. In addition, the inhibition result in [2] was “Active”.

Consider `CCCCCCOc1ccc(-c2nnn(-c3ccc(C[C@@H](C(=O)OC)N4C(=O)C=CC4=O)cc3)n2)cc1`, for which, in data set [1], the “growth inhibition (GI)” value is “Dose-dependent effect” and the GI50 is 6150 nM. The inhibition entry in data set [2] was “Active”.

With `COC(=O)[C@H](Cc1ccc(-n2nnc(-c3cc(C)cc(C)c3)n2)cc1)N1C(=O)C=CC1=O`, in data set [1], the “growth inhibition (GI)” value is “Dose-dependent effect” and the GI50 amounted to 780 nM. The inhibition result in data set [2] is “Active”.

For `COC(=O)[C@H](Cc1ccc(-n2nnc(-c3ccc(OC(F)F)cc3)n2)cc1)N1C(=O)C=CC1=O`, in [1], the “growth inhibition (GI)” value was “Dose-dependent effect” and halving of growth (GI50) required 730 nM. Moreover, in data set [2], the inhibition entry was “Active”.

In the case of `COC(=O)[C@H](Cc1ccc(-n2nnc(-c3cc(F)cc(F)c3)n2)cc1)N1C(=O)C=CC1=O`, in data set [1], the “growth inhibition (GI)” value was “Dose-dependent effect” and halving of growth (GI50) required 1100 nM. In addition, in data set [2], the inhibition result is “Active”.

As for `COC(=O)[C@H](Cc1ccc(-n2nnc(-c3ccncc3)n2)cc1)N1C(=O)C=CC1=O`, in data set [1], the “growth inhibition (GI)” value was “Dose-dependent effect” and the concentration for 50% growth inhibition (GI50) amounted to 1860 nM. Besides, the inhibition result in data set [2] is “Active”.

For `COC(=O)[C@H](Cc1ccc(-n2nnc(-c3ccccc3)n2)cc1)N1C(=O)C=CC1=O`, the result in data set [3] and in data set [6] was Active. Besides, the inhibition entry in [4], in data set [2] and in data set [5] was “Active” throughout. In addition, the “growth inhibition (GI)” value in [1] is “Dose-dependent effect”. This compound also yielded a 50% growth inhibitory concentration (GI50) in data set [1] of 300 nM.

With `COC(=O)[C@H](Cc1ccc(-n2nnc(-c3ccc(C(C)C)cc3)n2)cc1)N1C(=O)C=CC1=O`, in data set [1], the “growth inhibition (GI)” value was “Dose-dependent effect” and growth was halved (GI50) at 380 nM. In addition, the inhibition entry in data set [2] was “Active”.

As to `COC(=O)[C@H](Cc1ccc(-n2nnc(-c3ccc(C(F)(F)F)cc3)n2)cc1)N1C(=O)C=CC1=O`, in [1], the “growth inhibition (GI)” value is “Dose-dependent effect” and growth was halved (GI50) at 1770 nM. Also, in data set [2], the inhibition result was “Active”.

For the compound `O=C(O)[C@H](Cc1c[nH]c2ccccc12)N1C(=O)C=CC1=O`, the inhibition entry in data set [4], in data set [2] and in [5] was “Active” each time. The GI50 in data set [1] came to 7310 nM.

Turning to `COC(=O)[C@H](Cc1ccc(-n2nnc(-c3ccc(OC)cc3)n2)cc1)N1C(=O)C=CC1=O`, in [1], the “growth inhibition (GI)” value was “Dose-dependent effect” and halving of growth (GI50) required 870 nM. Besides, the inhibition entry in data set [2] was “Active”.
